Test results: ChEMBL document CHEMBL1154490, “Novel linear triaryl guanidines, N-substituted guanidines and potential prodrugs as antiprotozoal agents” (Eur J Med Chem, 2008)
The source made the active and inactive calls. The calls are words filed in the database; no cut-off is given here.

Legend:
[1] = tested on: Trypanosoma brucei rhodesiense; assay: Antitrypanosomal activity against Trypanosoma brucei rhodesiense STIB900 infected in mouse assessed as average survival days at 20 mg/kg, ip administered on day 3 to 6 after infection; type: functional; settings: route intraperitoneal
L6 = assay: Cytotoxicity against rat L6 cells after 72 hrs by alamar blue assay; type: cell-based; settings: L6, 72 h
How it was run: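 Cultured L6 rat myoblasts exposed to compound; viability read by the same Alamar Blue procedure used for the STIB900 trypanosome assay; duplicate determinations.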

[2] = Binding affinity to poly(dA-dT)2 DNA assessed as change in thermal melting temperature administered at compound to DNA ratio of 0.3 by thermistor analysis
How it was run: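 Thermal melting of poly(dA-dT)2 in CAC 10 buffer (cacodylic acid 10 mM, EDTA 1 mM, NaCl 100 mM, pH 7.0), 1 cm quartz cuvettes, temperature raised 0.5 C/min. DNA quantified by A260. Compound:DNA 0.3 mol/mol, compound-free DNA as control. ΔTm reproducible within 0.5 C.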

[3] = tested on: Trypanosoma brucei rhodesiense; assay: Antiprotozoal activity against Trypanosoma brucei rhodesiense STIB900 bloodstream form after 72 hrs by alamar blue assay; type: functional, organism-based
Plasmodium falciparum = assay: Antiprotozoal activity against chloroquine and pyrimethamine-resistant Plasmodium falciparum K1 after 72 hrs by [3H]hypoxanthine uptake; type: functional, organism-based
[4] = tested on: Trypanosoma brucei rhodesiense; assay: Antitrypanosomal activity against Trypanosoma brucei rhodesiense STIB900 infected in mouse assessed as parasite-free survival at 20 mg/kg, ip administered on day 3 to 6 after infection measured on day 60; type: functional, organism-based; set-up: dose 20 mg/kg
How it was run: (§1)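 STIB900 acute mouse infection model with four infected mice per group. Parent compounds were given intraperitoneally and prodrugs orally, once daily for 4 days. Read-outs were the number of mice alive and parasite-free at day 60, and average days of survival.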

[5] = tested on: Trypanosoma brucei rhodesiense; assay: Antitrypanosomal activity against Trypanosoma brucei rhodesiense STIB900 infected in mouse assessed as average survival days at 25 mg/kg, po administered on day 3 to 6 after infection; type: functional
[6] = tested on: Trypanosoma brucei rhodesiense; assay: Antitrypanosomal activity against Trypanosoma brucei rhodesiense STIB900 infected in mouse assessed as parasite-free survival at 25 mg/kg, po administered on day 3 to 6 after infection measured on day 60; type: functional, organism-based; set-up: dose 25 mg/kg; how it was run: as §1
[7] = tested on: Trypanosoma brucei rhodesiense; assay: Antitrypanosomal activity against Trypanosoma brucei rhodesiense STIB900 infected in mouse assessed as parasite-free survival at 25 mg/kg, ip administered on day 3 to 6 after infection measured on day 60; type: functional, organism-based; set-up: dose 25 mg/kg
[8] = tested on: Trypanosoma brucei rhodesiense; assay: Antitrypanosomal activity against Trypanosoma brucei rhodesiense STIB900 infected in mouse assessed as average survival days at 25 mg/kg, ip administered on day 3 to 6 after infection; type: functional; settings: route intraperitoneal

Compound	Activity [1] [days]	IC50 (L6) [nM]	ΔTm [2] [°C]	IC50 [3] [nM]	IC50 (Plasmodium falciparum) [nM]	Activity [4]	Activity [5] [days]	Activity [6]	Activity [7]	Activity [8] [days]
CNC(=N)Nc1ccc(-c2ccc(-c3ccc(NC(=N)NC)cn3)cc2)nc1	>47	> 161000	10.2	134	54	inactive				
CCOC(=O)/N=C(\NC)Nc1ccc(-c2ccc(-c3ccc(N/C(=N/C(=O)OCC)NC)cc3)cc2)cc1		5700		7500	8.9		20.25	inactive		
N=C(N)Nc1ccc(-c2ccc(-c3ccc(NC(=N)N)cc3)cc2)cc1	>54.5	25400	14.2	18	27	inactive				
CC(C)NC(=N)Nc1ccc(-c2ccc(-c3ccc(NC(=N)NC(C)C)cn3)cc2)nc1		89700	8.1	11900	393					
CC(C)NC(=N)Nc1ccc(-c2ccc(-c3ccc(NC(=N)NC(C)C)cc3)cc2)cc1		21900	9.3	530	14					
CCOC(=O)/N=C(/Nc1ccc(-c2ccc(-c3ccc(N/C(=N/C(=O)OCC)NC(C)C)cc3)cc2)cc1)NC(C)C		5300		14200	4.5					
N=C(N)Nc1ccc(-c2ccc(-c3ccc(NC(=N)N)cn3)cc2)nc1	8.5	152000	9.2	169	151	inactive				
CCOC(=O)/N=C(/Nc1ccc(-c2ccc(-c3ccc(N/C(=N/C(=O)OCC)NC(C)C)cn3)cc2)nc1)NC(C)C		> 135000		8200	2.9					
CCOC(=O)/N=C(\N)Nc1ccc(-c2ccc(-c3ccc(N/C(N)=N/C(=O)OCC)cn3)cc2)nc1		> 181000		61000	1.9			inactive		
N=C(N)c1ccc(-c2ccc(-c3ccc(C(=N)N)cc3)cc2)cc1	29		18.2		1	inactive				
CNC(=N)Nc1ccc(-c2ccc(-c3ccc(NC(=N)NC)cc3)cc2)cc1	>56	65100	13	18	7	inactive				
CCOC(=O)/N=C(\NC)Nc1ccc(-c2ccc(-c3ccc(N/C(=N/C(=O)OCC)NC)cn3)cc2)nc1		> 169000		17800	2.6				inactive	7.75
CCOC(=O)/N=C(\N)Nc1ccc(-c2ccc(-c3ccc(N/C(N)=N/C(=O)OCC)cc3)cc2)cc1		> 181000		142000	1.7		20.25	inactive		
